The source made the active and inactive calls.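 Rule for the calls: active = toxic dose divided by the dose restoring drug killing exceeds 10, where toxic dose is under 15 µM; inactive = the rest.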
System: Jurkat/DNR + daunorubicin, trypan blue viability, 3 d
Assay: chemoreversal in ABCB1-expressing Jurkat/DNR cells – cell-based, trypan blue viability, SAR set 2, SAR follow-up (AID 504476)
Conditions: for CC50: measured here: TD50 toxicity without chemotherapeutic
How it was run: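 System: Jurkat/DNR cells; quantity: 100,000 cells per mL; also added: daunorubicin held at a fixed, constant concentration; times: 3-day compound exposure alongside daunorubicin; technique: trypan blue exclusion with light-microscopy cell counting; evaluation: concentration halving cell viability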

EC50	SMILES	CC50
0.19 µM (inactive)	O=C(c1ccoc1)N1CCN(c2cc(-c3ccco3)nc3cc(-c4ccco4)nn23)CC1	1.93 µM
0.19 µM (inactive)	CC(=O)N1CCN(c2cc(-c3ccco3)nc3cc(-c4ccccc4)nn23)CC1	10.1 µM
5.77 µM	COc1ccc(-c2cc3nc(-c4ccco4)cc(N4CCN(C(=O)c5ccoc5)CC4)n3n2)cc1	> 100 µM
0.17 µM (inactive)	COc1ccccc1-c1cc(N2CCN(C(=O)c3ccoc3)CC2)n2nc(-c3ccccc3)cc2n1	3.7 µM
0.18 µM (inactive)	COc1cccc(-c2cc(N3CCN(C(=O)c4ccoc4)CC3)n3nc(-c4ccccc4)cc3n2)c1	5.7 µM
0.32 µM	COc1cccc(-c2cc3nc(-c4ccco4)cc(N4CCN(C(C)=O)CC4)n3n2)c1	49.3 µM
0.35 µM (inactive)	Cc1ccc(-c2cc3nc(-c4ccco4)cc(N4CCN(Cc5ccoc5)CC4)n3n2)cc1	12.5 µM
0.35 µM (inactive)	O=C(c1ccoc1)N1CCCN(c2cc(-c3ccco3)nc3cc(-c4ccccc4)nn23)C1	12 µM
0.42 µM (inactive)	O=C(c1ccoc1)N1CCN(c2cc(-c3ccoc3)nc3cc(-c4ccccc4)nn23)CC1	7.3 µM
0.08 µM	CC(=O)N1CCN(c2cc(-c3ccco3)nc3cc(-c4cccc(Cl)c4)nn23)CC1	17.6 µM
